Calls of active or inactive are those of the source. No cut-off for these calls is given here.
Key:
BaF3 [1] = assay: Antiproliferative activity against mouse BAF3 cells harboring EGFR L858R mutant after 72 hrs by resazurin dye-based fluorescence assay; format: functional, cell-based; conditions: BaF3, 72 h
Summary of the method: (§1)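 Ba/F3 cells engineered to express each target were exposed to inhibitor for 72 h, after which proliferation was measured.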

[2] = molecular target: T1, Receptor tyrosine-protein kinase erbB-2 (Homo sapiens, UniProt P04626); assay: Inhibition of HER2 in human BT474 cells assessed as reduction in autophosphorylation at Y1221/1222 residue at 5 to 100 nM after 6 hrs by Western blot analysis; format: cell-based; conditions: BT-474, dose 5-100 nM
T1 sequence (P04626 whole entry): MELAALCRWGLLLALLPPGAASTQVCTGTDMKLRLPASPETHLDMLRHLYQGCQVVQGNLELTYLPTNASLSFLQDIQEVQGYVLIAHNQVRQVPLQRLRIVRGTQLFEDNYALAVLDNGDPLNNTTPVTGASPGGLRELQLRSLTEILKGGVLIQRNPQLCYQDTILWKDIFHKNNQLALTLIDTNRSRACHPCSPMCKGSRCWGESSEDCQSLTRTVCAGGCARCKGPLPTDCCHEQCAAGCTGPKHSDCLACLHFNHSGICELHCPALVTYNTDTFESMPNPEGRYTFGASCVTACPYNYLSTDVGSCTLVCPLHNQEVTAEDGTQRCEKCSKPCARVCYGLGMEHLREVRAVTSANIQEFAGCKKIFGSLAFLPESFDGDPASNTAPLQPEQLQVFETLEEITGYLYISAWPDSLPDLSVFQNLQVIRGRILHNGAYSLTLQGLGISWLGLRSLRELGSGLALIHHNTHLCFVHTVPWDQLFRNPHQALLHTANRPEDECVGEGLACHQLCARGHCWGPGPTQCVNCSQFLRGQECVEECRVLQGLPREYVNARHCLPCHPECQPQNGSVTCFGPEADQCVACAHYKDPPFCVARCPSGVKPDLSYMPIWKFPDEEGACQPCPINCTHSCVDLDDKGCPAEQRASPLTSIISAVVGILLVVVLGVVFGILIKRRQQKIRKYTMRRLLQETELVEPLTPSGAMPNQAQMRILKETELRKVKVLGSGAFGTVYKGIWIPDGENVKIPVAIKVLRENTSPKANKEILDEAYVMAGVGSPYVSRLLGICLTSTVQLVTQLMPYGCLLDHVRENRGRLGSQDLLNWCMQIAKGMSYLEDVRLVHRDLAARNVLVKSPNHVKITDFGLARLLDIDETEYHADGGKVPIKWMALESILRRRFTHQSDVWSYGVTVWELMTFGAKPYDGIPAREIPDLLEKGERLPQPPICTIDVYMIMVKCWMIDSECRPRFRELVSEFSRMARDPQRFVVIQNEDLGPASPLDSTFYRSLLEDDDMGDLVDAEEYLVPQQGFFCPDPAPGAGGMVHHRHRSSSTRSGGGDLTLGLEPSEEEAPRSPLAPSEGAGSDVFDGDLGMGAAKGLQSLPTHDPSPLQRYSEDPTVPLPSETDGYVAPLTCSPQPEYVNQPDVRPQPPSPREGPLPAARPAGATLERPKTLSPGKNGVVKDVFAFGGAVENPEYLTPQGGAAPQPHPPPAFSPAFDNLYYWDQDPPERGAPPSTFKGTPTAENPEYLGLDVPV
Summary of the method: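 BT474 HER2-overexpressing breast cancer cells were treated with inhibitor at a range of doses for 6 h. Phospho-HER2 (pY1221/1222) was detected by Western blot. The blots shown are representative of three independent experiments.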

BaF3 [3] = assay: Antiproliferative activity against mouse BAF3 cells harboring EGFR L858R/T790M mutant after 72 hrs by resazurin dye-based fluorescence assay; format: functional, cell-based; conditions: BaF3, 72 h; summary of the method: as §1
BaF3 [4] = assay: Antiproliferative activity against mouse BAF3 cells harboring HER2 wild type after 72 hrs by resazurin dye-based fluorescence assay; format: functional, cell-based; conditions: BaF3, 72 h; summary of the method: as §1
[5] = tested on: Epidermal growth factor receptor (Homo sapiens), P00533 [L858R,T790M]; conditions: NCI-H1975, dose 5-50 nM, time 2.0 hrs
Sequence of Epidermal growth factor receptor (Homo sapiens), P00533 [L858R,T790M] (P00533 whole entry T790M/L858R, looked up, the tested form may be a part): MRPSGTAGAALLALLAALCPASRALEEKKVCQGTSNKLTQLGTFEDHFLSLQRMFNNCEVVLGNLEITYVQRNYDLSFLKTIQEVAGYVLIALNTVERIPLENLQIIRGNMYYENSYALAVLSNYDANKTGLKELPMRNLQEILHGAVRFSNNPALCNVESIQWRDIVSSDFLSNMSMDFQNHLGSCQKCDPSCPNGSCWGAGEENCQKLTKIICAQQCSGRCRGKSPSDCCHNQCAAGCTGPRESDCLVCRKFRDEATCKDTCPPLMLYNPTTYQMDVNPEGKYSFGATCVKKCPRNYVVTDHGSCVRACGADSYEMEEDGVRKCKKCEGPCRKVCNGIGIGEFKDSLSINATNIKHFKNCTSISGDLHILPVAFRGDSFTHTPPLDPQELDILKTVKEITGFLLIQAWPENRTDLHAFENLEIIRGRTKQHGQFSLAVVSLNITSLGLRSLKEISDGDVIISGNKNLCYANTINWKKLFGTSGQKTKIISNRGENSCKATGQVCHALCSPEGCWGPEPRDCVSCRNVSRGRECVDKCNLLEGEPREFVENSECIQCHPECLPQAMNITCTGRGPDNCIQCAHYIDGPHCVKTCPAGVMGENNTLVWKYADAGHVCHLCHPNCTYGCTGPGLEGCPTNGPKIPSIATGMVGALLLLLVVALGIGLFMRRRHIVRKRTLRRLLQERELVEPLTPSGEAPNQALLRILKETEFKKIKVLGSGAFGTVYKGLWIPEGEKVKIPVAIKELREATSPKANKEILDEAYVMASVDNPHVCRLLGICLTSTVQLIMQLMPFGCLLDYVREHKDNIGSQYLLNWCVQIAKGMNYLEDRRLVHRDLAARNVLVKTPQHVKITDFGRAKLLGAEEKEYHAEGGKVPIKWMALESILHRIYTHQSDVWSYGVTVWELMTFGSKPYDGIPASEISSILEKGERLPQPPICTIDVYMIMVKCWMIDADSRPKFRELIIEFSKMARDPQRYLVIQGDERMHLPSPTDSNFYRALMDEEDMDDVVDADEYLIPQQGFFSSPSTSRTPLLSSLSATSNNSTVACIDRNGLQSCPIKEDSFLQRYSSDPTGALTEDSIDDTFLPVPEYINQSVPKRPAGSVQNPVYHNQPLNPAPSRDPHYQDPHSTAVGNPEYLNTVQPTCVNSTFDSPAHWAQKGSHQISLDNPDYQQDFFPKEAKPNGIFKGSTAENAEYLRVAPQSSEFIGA

[6] = molecular target: T2, Epidermal growth factor receptor (Homo sapiens, UniProt P00533); assay: Inhibition of recombinant human N-terminal GST-tagged EGFR wild type (669 to 1210 residues) expressed in baculovirus infected Sf21 insect cells insect cells using AQT0734 as substrate measured up to 240 mins by fluorescence assay
T2 sequence (P00533 whole entry, the tested form may be a part): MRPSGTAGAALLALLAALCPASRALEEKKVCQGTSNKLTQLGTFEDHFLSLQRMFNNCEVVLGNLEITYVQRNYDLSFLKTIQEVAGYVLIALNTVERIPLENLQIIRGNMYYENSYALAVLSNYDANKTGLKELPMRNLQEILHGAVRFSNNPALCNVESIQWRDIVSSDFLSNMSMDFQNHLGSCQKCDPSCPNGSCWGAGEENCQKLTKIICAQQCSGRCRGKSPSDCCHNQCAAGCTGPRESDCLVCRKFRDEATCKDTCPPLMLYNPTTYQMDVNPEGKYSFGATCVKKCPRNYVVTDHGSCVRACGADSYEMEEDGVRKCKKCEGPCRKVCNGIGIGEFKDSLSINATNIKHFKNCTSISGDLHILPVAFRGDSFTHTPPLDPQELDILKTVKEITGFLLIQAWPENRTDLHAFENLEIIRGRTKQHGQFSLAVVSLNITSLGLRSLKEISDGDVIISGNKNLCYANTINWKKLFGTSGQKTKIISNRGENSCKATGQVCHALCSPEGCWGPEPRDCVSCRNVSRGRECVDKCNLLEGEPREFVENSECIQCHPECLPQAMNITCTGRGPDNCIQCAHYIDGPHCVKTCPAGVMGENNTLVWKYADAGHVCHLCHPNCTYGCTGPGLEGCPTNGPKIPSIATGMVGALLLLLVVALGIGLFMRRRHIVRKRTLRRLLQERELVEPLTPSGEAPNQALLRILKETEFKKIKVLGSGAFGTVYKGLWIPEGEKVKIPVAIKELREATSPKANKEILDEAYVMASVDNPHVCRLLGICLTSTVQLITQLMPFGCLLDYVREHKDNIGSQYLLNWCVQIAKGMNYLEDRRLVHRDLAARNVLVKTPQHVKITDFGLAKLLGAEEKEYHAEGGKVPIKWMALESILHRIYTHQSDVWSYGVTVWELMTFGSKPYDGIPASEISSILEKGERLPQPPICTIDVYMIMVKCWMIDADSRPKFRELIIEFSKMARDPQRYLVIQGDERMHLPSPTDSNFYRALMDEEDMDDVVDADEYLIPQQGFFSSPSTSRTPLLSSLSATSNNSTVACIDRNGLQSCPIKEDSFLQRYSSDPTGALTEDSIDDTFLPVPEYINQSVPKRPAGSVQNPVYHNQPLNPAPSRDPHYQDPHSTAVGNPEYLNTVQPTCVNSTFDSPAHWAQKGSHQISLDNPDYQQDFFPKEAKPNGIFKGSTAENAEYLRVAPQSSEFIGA

Homo sapiens [7] = species: Homo sapiens; assay: Selectivity ratio of Kinact for human N-terminal GST-tagged EGFR (669 to 1210 residues) (unknown origin) L858R/T790M mutant to Kinact for human N-terminal GST-tagged EGFR wild type (669 to 1210 residues) (unknown origin)
[8] = molecular target: T1, Receptor tyrosine-protein kinase erbB-2; assay: Inhibition of recombinant human N-terminal GST-tagged HER2 wild type (679 to 1255 residues) expressed in baculovirus infected Sf9 insect cells using AQT0794 measured up to 240 mins by fluorescence assay
Summary of the method: (§2)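 Time-dependent kinetic assay on the HER2 kinase domain with 1000 μM ATP and 15 μM Sox-based substrate sensor. Data come from a single experiment run in duplicate. kinact and Ki were obtained from a two-step fit, and errors are the standard error from the fit.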

[9] = tested on: Epidermal growth factor receptor (Homo sapiens), P00533 [L858R,T790M]; conditions: Sf21, time <= 240.0 min
Homo sapiens [10] = species: Homo sapiens; assay: Selectivity ratio of Ki for human N-terminal GST-tagged EGFR wild type (669 to 1210 residues) (unknown origin) to Ki for human N-terminal GST-tagged EGFR L858R/T790M mutant (669 to 1210 residues) (unknown origin)
[11] = molecular target: T1, Receptor tyrosine-protein kinase erbB-2; assay: Inhibition of recombinant human N-terminal GST-tagged HER2 wild type (679 to 1255 residues) expressed in baculovirus infected Sf9 insect cells assessed as Kinact/Ki ratio using AQT0794 measured up to 240 mins by fluorescence assay; summary of the method: as §2
[12] = molecular target: T1, Receptor tyrosine-protein kinase erbB-2; assay: Inhibition of recombinant human N-terminal GST-tagged HER2 wild type (679 to 1255 residues) expressed in baculovirus infected Sf9 insect cells assessed as Kinact using AQT0794 as substrate measured up to 240 mins by fluorescence assay; summary of the method: as §2
[13] = molecular target: T2, Epidermal growth factor receptor; conditions: Sf21, time <= 240.0 min
[14] = molecular target: Epidermal growth factor receptor (Homo sapiens, UniProt P00533, L858R/T790M); assay: Inhibition of recombinant human N-terminal GST-tagged EGFR (669 to 1210 residues) (unknown origin) L858R/T790M mutant expressed in baculovirus infected Sf21 insect cells using AQT0734 as substrate measured up to 240 mins by fluorescence assay
Sequence of Epidermal growth factor receptor (Homo sapiens, UniProt P00533, L858R/T790M) (P00533 25-1210 T790M/L858R limits assumed): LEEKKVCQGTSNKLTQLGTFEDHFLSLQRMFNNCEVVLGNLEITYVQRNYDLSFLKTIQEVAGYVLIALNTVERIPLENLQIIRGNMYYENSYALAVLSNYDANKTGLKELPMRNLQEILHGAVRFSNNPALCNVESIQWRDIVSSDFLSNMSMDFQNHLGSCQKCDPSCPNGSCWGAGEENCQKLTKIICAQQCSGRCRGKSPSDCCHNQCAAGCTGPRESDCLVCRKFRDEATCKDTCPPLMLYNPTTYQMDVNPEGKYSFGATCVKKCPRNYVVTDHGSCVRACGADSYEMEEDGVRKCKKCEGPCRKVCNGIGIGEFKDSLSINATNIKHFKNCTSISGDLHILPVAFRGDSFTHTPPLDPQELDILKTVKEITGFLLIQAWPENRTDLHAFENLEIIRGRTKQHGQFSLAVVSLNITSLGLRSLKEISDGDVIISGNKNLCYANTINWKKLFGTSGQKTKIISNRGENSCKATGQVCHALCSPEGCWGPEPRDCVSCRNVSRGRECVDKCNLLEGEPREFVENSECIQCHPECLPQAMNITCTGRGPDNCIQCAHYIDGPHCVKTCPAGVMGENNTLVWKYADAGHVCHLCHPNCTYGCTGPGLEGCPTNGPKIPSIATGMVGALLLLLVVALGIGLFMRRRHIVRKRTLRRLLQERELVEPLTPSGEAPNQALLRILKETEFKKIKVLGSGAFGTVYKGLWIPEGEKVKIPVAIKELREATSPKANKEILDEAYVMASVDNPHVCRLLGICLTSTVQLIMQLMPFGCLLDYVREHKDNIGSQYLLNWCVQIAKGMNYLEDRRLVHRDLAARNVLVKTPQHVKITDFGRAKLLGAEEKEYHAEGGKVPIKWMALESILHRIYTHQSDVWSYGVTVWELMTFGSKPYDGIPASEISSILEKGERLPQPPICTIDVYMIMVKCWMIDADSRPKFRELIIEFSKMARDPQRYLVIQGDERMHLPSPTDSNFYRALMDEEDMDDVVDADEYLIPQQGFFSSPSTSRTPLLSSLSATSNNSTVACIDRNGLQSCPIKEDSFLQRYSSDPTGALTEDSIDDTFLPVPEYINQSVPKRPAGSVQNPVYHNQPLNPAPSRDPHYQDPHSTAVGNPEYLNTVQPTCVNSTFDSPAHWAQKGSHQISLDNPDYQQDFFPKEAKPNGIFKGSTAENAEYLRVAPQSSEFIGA

Homo sapiens [15] = species: Homo sapiens; assay: Selectivity ratio of Kinact/Ki for human N-terminal GST-tagged EGFR (669 to 1210 residues) (unknown origin) L858R/T790M mutant to Kinact/Ki for human N-terminal GST-tagged EGFR wild type (669 to 1210 residues) (unknown origin)

Structure (SMILES) | EC50 (BaF3 [1]) [nM] | inhibition [2] | EC50 (BaF3 [3]) [nM] | EC50 (BaF3 [4]) [nM] | inhibition [5] | Ki [6] [nM] | Selectivity ratio (Homo sapiens [7]) | Ki [8] [nM] | Kinact [9] [min⁻¹] | Ratio Ki (Homo sapiens [10]) | Ratio [11] [M⁻¹ s⁻¹] | Kinact [12] [min⁻¹] | Kinact [13] [min⁻¹] | Ki [14] [nM] | Selectivity ratio (Homo sapiens [15])
C=CC(=O)Nc1cc(Nc2nccc(-c3cn(C)c4ccccc34)n2)c(OC)cc1N(C)CCN(C)C [OSIMERTINIB] | 3.2 | Active | 14 | 34 | – | – | – | – | – | – | – | – | – | – | –
C=CC(=O)Nc1cc(Nc2nccc(-n3cc(CN(C)C)c(-c4ccccc4)n3)n2)c(OC)cc1N1CCOCC1 [LAZERTINIB] | 4.8 | Active | 7.4 | > 100 | Active | 271 | 0.36 | 437 | 0.235 | 8 | 6310 | 0.166 | 0.648 | 34 | 3.2
C=CC(=O)Nc1ccc(OC)c(Nc2cc(-c3[nH]c(SC)nc3-c3ccc(F)cc3)ccn2)c1 | 0.51 | Active | 21 | – | Active | – | – | 142 | – | – | – | – | – | – | –

Source: ChEMBL document CHEMBL5113557, “Structural Basis for Inhibition of Mutant EGFR with Lazertinib (YH25448)” (ACS Med Chem Lett, 2022)
